Data published in PMC2895766 (Journal of medicinal chemistry, 2010).

How the values were obtained:
[1] = system: α1*-, α3β4*-, α4β2-, or α4β4-nAChR; format: cell-based, human; conditions: highest concentration tested 100 μM
[2] = system: nicotine-mediated antinociception (tail-flick); assay: Tail-flick test, blockade of nicotine-induced antinociception; format: in vivo; conditions: mice
In short: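 Mice got saline or test compound 15 min before nicotine (2.5 mg/kg s.c.) and were tested 5 min after nicotine. Radiant heat was applied to the upper tail with a 10 s cutoff, and a pre-treatment control latency (2–4 s) was taken for each mouse. Blockade was scored as %MPE = [(test − control)/(10 − control)] × 100 and expressed as AD50 in mg/kg.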

α4β2-nAChR = α4β2-nAChR (Homo sapiens, UniProt P17787+P43681); assay: 86Rb+ efflux assay, antagonism of carbamylcholine response, SH-EP1-hα4β2 cells; format: cell-based
α4β2-nAChR, sequence (P43681 29-627 limits assumed): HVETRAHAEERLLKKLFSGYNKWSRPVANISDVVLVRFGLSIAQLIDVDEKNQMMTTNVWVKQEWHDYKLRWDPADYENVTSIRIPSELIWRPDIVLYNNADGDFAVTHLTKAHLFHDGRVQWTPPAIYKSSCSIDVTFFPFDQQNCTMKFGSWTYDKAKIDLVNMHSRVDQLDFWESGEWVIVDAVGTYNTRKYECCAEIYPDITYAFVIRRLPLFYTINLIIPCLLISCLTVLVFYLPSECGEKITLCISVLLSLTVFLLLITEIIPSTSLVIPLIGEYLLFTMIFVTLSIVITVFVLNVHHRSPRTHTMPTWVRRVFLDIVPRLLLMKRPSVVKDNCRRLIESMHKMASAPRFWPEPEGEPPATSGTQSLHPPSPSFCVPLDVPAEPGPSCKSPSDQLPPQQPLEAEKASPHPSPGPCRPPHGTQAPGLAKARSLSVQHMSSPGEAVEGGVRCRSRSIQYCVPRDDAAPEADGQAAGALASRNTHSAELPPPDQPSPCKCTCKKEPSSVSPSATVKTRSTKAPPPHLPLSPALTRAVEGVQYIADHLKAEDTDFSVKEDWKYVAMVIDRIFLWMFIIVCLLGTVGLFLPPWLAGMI
α4β2-nAChR, sequence (P17787 26-502): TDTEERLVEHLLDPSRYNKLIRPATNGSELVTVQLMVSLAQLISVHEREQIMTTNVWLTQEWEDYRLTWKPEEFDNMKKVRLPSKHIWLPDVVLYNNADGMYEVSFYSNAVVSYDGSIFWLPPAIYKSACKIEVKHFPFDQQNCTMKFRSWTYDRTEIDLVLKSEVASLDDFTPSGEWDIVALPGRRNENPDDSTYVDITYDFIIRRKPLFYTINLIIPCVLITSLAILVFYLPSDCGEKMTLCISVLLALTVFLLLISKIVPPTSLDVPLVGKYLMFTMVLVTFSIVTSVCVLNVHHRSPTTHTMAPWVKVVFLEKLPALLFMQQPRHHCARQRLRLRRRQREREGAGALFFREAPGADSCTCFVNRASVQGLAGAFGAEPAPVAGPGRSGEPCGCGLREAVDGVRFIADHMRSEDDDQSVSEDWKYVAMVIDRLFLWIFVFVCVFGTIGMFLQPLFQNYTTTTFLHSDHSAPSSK

[3] = target: human NE transporters [h(NET)] (Homo sapiens, UniProt P23975); assay: Inhibition of [3H]norepinephrine uptake in HEK293 cells expressing hNET; format: cell-based; conditions: ratio of IC50 values
human NE transporters [h(NET)], sequence (P23975 whole entry): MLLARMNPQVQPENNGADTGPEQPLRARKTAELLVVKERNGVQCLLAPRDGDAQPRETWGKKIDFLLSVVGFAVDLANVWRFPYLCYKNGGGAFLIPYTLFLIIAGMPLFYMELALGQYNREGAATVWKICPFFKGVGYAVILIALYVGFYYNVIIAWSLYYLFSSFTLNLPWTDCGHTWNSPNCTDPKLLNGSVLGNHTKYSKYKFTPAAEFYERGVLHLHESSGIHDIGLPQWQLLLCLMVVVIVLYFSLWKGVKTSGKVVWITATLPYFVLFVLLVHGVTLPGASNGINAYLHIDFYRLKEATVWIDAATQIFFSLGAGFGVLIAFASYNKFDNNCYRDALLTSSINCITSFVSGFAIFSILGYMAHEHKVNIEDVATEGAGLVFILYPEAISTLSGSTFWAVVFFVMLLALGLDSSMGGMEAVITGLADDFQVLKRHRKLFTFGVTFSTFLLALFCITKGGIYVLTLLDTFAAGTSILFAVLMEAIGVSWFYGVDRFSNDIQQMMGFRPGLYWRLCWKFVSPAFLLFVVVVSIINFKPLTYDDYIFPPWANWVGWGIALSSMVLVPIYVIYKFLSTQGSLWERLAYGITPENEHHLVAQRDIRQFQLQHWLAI

mice = conditions: cited from earlier work

Row | SMILES | extent of antagonism at all nAChR subtypes tested [1] | other results
1 | C[C@H]1NC(C)(C)CO[C@]1(O)c1cccc(Cl)c1 [(2R,3R)-4a, (2R,3R)-2-(3-Chlorophenyl)-3,5,5-trimethylmorpholin-2-ol, reference compound] | full antagonist | –
2 | CCC[C@@H]1NC(C)(C)CO[C@@]1(O)c1cccc(Cl)c1 [Compound 4t, (2S,3S)-2-(3-Chlorophenyl)-5,5-dimethyl-3-propyl-morpholin-2-ol] | full antagonist | –
3 | C[C@@H]1NC(C)(C)CO[C@@]1(O)c1cccc2ccccc12 [Compound 4q, (2S,3S)-2-(Naphthalen-1-yl)-3,5,5-trimethylmorpholin-2-ol] | – | fold higher activity in the tail-flick assay than (2S,3S)-4a [2]: ~ 5 fold
4 | C[C@@H]1NC(C)(C)CO[C@@]1(O)c1cccc([N+](=O)[O-])c1 [Compound 4g, (2S,3S)-2-(3-Nitrophenyl)-3,5,5-trimethylmorpholin-2-ol] | block all nAChR function at an adequately high concentration | –
5 | C[C@@H]1NC(C)(C)CO[C@@]1(O)c1ccc2ccccc2c1 [Compound 4r, (2S,3S)-2-(Naphthalen-2-yl)-3,5,5-trimethylmorpholin-2-ol] | – | fold higher activity in the tail-flick assay than (2S,3S)-4a [2]: ~ 5 fold
6 | C[C@@H]1NC(C)(C)CO[C@@]1(O)c1cccc(Br)c1 [Compound 4d, (2S,3S)-2-(3-Bromophenyl)-3,5,5-trimethylmorpholin-2-ol] | block all nAChR function at an adequately high concentration | selectivity for inhibition of α4β2-nAChR over NE uptake inhibition (α4β2-nAChR): ~ 1.7 fold
7 | C[C@@H]1NC(C)(C)CO[C@@]1(O)c1cccc(Cl)c1 [(2S,3S)-4a, (2S,3S)-2-(3-Chlorophenyl)-3,5,5-trimethylmorpholin-2-ol, reference compound] | full antagonist | times more potent than 2 in inhibiting NE uptake [3]: 7.7 times
8 | C[C@H]1NC(C)(C)CO[C@]1(O)c1cccc(Cl)c1 (racemic) [racemic hydroxybupropion] | – | convulsions after i.p. administration (mice): induced convulsions
9 | C[C@@H]1NC(C)(C)CO[C@@]1(O)c1cccc(F)c1 [Compound 4c, (2S,3S)-2-(3-Fluorophenyl)-3,5,5-trimethylmorpholin-2-ol] | block all nAChR function at an adequately high concentration | –
